Results pooled from the literature.
Protocols differ between the studies behind these lines.
Read-out: enzyme activity
Mode: inhibitor
EGFR: Epidermal growth factor receptor (EGFR, Homo sapiens, UniProt P00533)
CDK6 with cyclin D3: Cyclin-dependent kinase 6, with cyclin D3 (CDK6, Homo sapiens, UniProt Q00534)
YCK2: Serine/threonine protein kinase YCK2 (YCK2, Candida albicans, UniProt A0A1D8PKB4)
MTOR: Serine/threonine-protein kinase mTOR (MTOR, Homo sapiens, UniProt P42345)
CA2: Carbonic anhydrase 2 (CA2, Bos taurus, UniProt P00921)

CCCCCCCCCCCC[N+]1(C)CCOCC1 — IC50 (EGFR; ELISA): 1350 nM
O=C1C(=O)N(CCn2ncc3c(=O)[nH]cnc32)c2ccc(Cl)cc21 — IC50 (CDK6 with cyclin D3; ADP detection): 603 nM
c1ccc(-c2n[nH]cc2-c2ccncn2)nc1 — IC50 (YCK2; ADP detection): 1600 nM
CNS(=O)(=O)c1ccc(Nc2ncc(C(F)(F)F)c(N3CCC(C)(O)CC3)n2)c(C)c1 — IC50 (CDK6 with cyclin D3; radiometric): 794 nM
c1coc(-c2n[nH]cc2-c2ccnc3ccccc23)c1 — IC50 (YCK2; ADP detection): 830 nM
COc1ccc(-c2ccc3c(N4CCOC[C@@H]4C)nc(N4CCOC[C@@H]4C)nc3n2)cc1C(=O)NCCOCCOCCOCCONC(=O)c1ccc(F)c(F)c1Nc1ccc(I)cc1F — IC50 (MTOR; FRET): 28 to 40 nM
COc1cc(-c2[nH]c(=S)nc3nc(Nc4ccc(S(N)(=O)=O)cc4)sc23)ccc1O — IC50 (CA2; absorbance): 79.5 nM
CNS(=O)(=O)c1ccc(Nc2ncc(C(F)(F)F)c(N3CCCC(C)(O)C3)n2)c(C)c1 (centres unmarked) — IC50 (CDK6 with cyclin D3; radiometric): 4320 nM
COc1ccc(-c2ccc3c(N4CCOC[C@@H]4C)nc(N4CCOC[C@@H]4C)nc3n2)cc1COC(=O)CCOCCOCCOCCONC(=O)c1ccc(F)c(F)c1Nc1ccc(I)cc1F — IC50 (MTOR; FRET): 40.5 nM
Nc1cnccc1Nc1ccc(Cl)c(Cl)c1 — IC50 (DNA-3-methyladenine glycosylase (Homo sapiens, UniProt P29372)): > 99000 nM
CNC(c1ccccc1)c1c(N)[nH]c(=O)[nH]c1=O (centres unmarked) — IC50 (EGFR): 4600 nM
Oc1ccccc1-c1n[nH]cc1-c1ccnc2ccccc12 — IC50 (YCK2; ADP detection): 350 nM
O=C1C[C@@H](c2ccc(O)cc2)Oc2cc(O)cc(O)c21 — IC50 (CA2; absorbance): 68900 nM
Cc1cc(O)c(-c2ccc([C@@H](C)CN(C)C)cc2)c2c1[nH]c(=O)c1sccc12 — IC50 (Cyclin-dependent kinase 6, with cyclin D1 (CDK6, Homo sapiens, UniProt Q00534)): > 1000 nM
CC(=O)c1nc2ccccc2n1Cc1cn([C@@H]2OC[C@@H](O)[C@H](O)[C@H]2O)nn1 — IC50 (EGFR): 132 nM
c1ccc(-c2n[nH]cc2-c2ccncc2)nc1 — IC50 (YCK2; ADP detection): 520 nM
COc1ccc(N2CCN(Cc3cn4c(-c5ccc(Br)cc5)nnc4s3)CC2)cc1 — IC50 (Ferroptosis suppressor protein 1 (AIFM2, Homo sapiens, UniProt Q9BRQ8); absorbance): 34 nM
Cc1cc2c(cc1C)N[C@H](c1ccccc1)[C@@H](O)C(=O)N2 — IC50 (MTOR): 144 nM
CNS(=O)(=O)c1ccc(Nc2ncc(C(F)(F)F)c([C@H]3CC[C@@](C)(O)CC3)n2)c(C)c1 — IC50 (CDK6 with cyclin D3; radiometric): 8650 nM
O=C(/C=C/c1ccc(F)cc1)c1nc2ccccc2n1Cc1cn([C@@H]2O[C@H](CO)[C@H](O)[C@H](O)[C@H]2O)nn1 — IC50 (EGFR): 69 nM
NS(=O)(=O)c1ccc(-n2nc(C(=O)NN=Cc3ccc(O)cc3)cc2-c2ccccc2)cc1 — IC50 (Serine/threonine-protein kinase B-raf (BRAF, Homo sapiens, UniProt P15056, V600E)): 18500 nM
Cc1cc(S(=O)(=O)NCCO[C@H]2CC[C@H](CN3CCC(c4ccn5c(N6CCC(=O)NC6=O)cnc5c4)CC3)CC2)ccc1Nc1ncc2cc(Cl)c(=O)n(C3CCCC3)c2n1 — IC50 (CDK6 with cyclin D3; radiometric): 153 nM
CCNC(c1ccccc1)c1c(N)[nH]c(=O)[nH]c1=O (centres unmarked) — IC50 (EGFR): 653 nM
